Our source for the IC50, Ks and Activity values is ChEMBL document CHEMBL1148193, “Cytotoxic pyrroloiminoquinones from four new species of South African latrunculid sponges” (J Nat Prod, 2004).

Structures are written as SMILES.

Assay [1] relates to HCT-116. Briefly: Cytotoxicity against human HCT116 cells after 72 hrs by MTS assay. To be noted: HCT-116, 72 h. In kind it is functional, cell-based. The method in brief:
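HCT-116 colon tumor cells plated and incubated overnight at 37 °C, then given serially diluted samples in DMSO for a further 72 h. Etoposide as positive control and DMSO as negative control. MTS/PMS added for 3 h, absorbance read at 490 nm, IC50 derived from serial dilution data.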
For orientation: Tetrazolium assays rely on reduction of a dye to a coloured formazan, in cell work by metabolically active cells.

The test system of assay [2] is Salmonidae. Briefly: Displacement of ethidium bromide form salmon testes sperm DNA by fluorescence plate reader. The method in brief: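 Salmon testes sperm DNA (25 μg mL⁻¹) with ethidium bromide (0.5 μg mL⁻¹) in TE, compound final concentrations 100 to 0.01 μM in tenfold steps. n = 4 per dose, n = 8 for controls. Fluorescence measured, background EtBr subtracted and divided by the DNA+EtBr control. KS is the concentration giving 50% fluorescence decrease.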

In assay [3] the target is T1, DNA topoisomerase 1 (Homo sapiens) (UniProt P11387).
T1 sequence (whole entry): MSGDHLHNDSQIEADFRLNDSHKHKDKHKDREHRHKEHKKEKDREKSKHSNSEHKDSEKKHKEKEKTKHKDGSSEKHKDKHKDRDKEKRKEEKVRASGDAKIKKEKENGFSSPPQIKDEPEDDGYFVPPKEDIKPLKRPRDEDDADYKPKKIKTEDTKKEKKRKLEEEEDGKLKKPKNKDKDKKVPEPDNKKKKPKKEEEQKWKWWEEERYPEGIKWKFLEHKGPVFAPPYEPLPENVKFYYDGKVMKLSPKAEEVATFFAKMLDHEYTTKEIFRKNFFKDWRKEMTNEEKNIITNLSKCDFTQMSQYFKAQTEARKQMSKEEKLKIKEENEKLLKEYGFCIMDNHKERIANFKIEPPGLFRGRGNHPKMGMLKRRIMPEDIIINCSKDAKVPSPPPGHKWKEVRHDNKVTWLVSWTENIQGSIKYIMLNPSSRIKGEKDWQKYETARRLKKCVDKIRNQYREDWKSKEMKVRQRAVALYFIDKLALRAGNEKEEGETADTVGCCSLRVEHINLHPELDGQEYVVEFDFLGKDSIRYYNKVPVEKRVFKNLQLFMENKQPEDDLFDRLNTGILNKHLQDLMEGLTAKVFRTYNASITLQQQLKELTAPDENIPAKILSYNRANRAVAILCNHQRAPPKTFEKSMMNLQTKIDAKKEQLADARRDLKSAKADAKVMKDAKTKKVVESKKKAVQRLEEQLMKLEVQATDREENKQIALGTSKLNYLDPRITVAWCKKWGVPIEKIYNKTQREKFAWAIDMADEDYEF
Briefly: Inhibition of topoisomerase 1-mediated relaxation of supercoiled DNA assessed as DNA cleavage at 500 uM relative to control. Also on record: scale not given: the % may be the effect or the level left. The method in brief: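 Radiolabeled supercoiled rf M13 mp19 DNA with purified topoisomerase I (80-120 ng) in Tris-HCl 50 mM pH 7.5, KCl 85 mM, MgCl2 10 mM, EDTA 0.5 mM, BSA 30 μg/mL, DTT 2 mM. Compound in DMSO, 30 °C for 30 min, then proteinase K/SDS at 37 °C for 60 min. 0.8% agarose gel, bands excised and scintillation counted. % cleaved from nicked plus linear bands over total, minus endogenous cleavage. 9-aminocamptothecin as reference.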

In assay [4] the target is T1, DNA topoisomerase 1 (Homo sapiens). The assay is described as follows: Inhibition of topoisomerase 1-mediated relaxation of supercoiled DNA assessed as DNA cleavage at 9 uM relative to control. Further details: scale not given: the % may be the effect or the level left. The method in brief: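 Radiolabelled supercoiled rf M13 mp19 DNA (500 ng) and purified topoisomerase I (80-120 ng) in Tris-HCl 50 mM pH 7.5, KCl 85 mM, MgCl2 10 mM, EDTA 0.5 mM, BSA 30 µg/mL, DTT 2 mM. Compound added in DMSO; 30 °C, 30 min. Proteinase K/SDS stop (37 °C, 60 min). Bands resolved on 0.8% agarose, excised and scintillation-counted. Nicked+linear counts taken as % of total, minus endogenous cleavage.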

With `Cn1cc2c3c1C(=O)c1[nH]cc(-c4ccc(O)cc4)c1C3=[N+]([O-])CC2`, the midpoint of inhibition in assay [1], the IC50, lay at 16500 nM. Further, in assay [2], the Ks was 30 µM. Also, the Activity in assay [3] stood at 26%.
`O=C1C(Br)=CC2(C=C1Br)CCNC1=C2C2=NCCc3c(Br)[nH]c(c32)C1=O`: inhibition in assay [1] was half-maximal at 77 nM (IC50).
For `O=C1C2=C(C3=NCCc4c(Br)[nH]c1c43)C1(C=CN2)C=C(Br)C(O)C(Br)=C1` (stereo not given), the concentration for half-maximal inhibition (IC50) (usually the concentration at which inhibition is half-maximal) in assay [1] was determined as 222 nM.
For `O=C1C2=C(C3=NCCc4c(Br)[nH]c1c43)C1(C=C(Br)C(O)C(Br)=C1)CCN2` (stereo not given), the IC50 in assay [1] came out at 645 nM.
Still for that read-out and setting: the same measure for `COC1[C@H]2C(=O)C=C3S[C@H]4C[C@]31C1=C(N4)C(=O)c3[nH]cc4c3C1=[N+]2CC4` (stereo not given in full): 232 nM.
Same read-out and setting: the value for `O=C1C2=C(C3=NCCc4c[nH]c1c43)C1(C=CN2)C=C(Br)C(O)C(Br)=C1` (stereo not given) was 197 nM.
Regarding `O=C1c2[nH]cc3c2C(=[N+](O)CC3)c2c(-c3ccc(O)cc3)c[nH]c21`, 128000 nM corresponded to half-maximal inhibition in assay [1] (IC50). The Ks in assay [2] was 20 µM. Moreover, in assay [3], the Activity stood at 45%.
`O=C1C2=C3C4=[N+](CCc5c(Br)[nH]c1c54)C1C(O)C(Br)=CC3(CCN2)C1O` (stereo not given) had an IC50 in assay [1] of 12500 nM.
The same measure, in the same setting: the same measure for `NC1[C@H]2C(=O)C=C3S[C@H]4C[C@]31C1=C(N4)C(=O)c3[nH]cc4c3C1=[N+]2CC4` (stereo not given in full): 119 nM.
As for `CC[C@@]1(O)C(=O)OCc2c1cc1n(c2=O)Cc2cc3c(N)cccc3nc2-1`, the Activity in assay [4] amounted to 87%.
`O=C1c2[nH]cc3c2C(=NCC3)c2c(-c3c[nH]c4ccccc34)c[nH]c21` registered a Ks in assay [2] of 20 µM.
Consider `CN1CCc2c[nH]c3c2C1=CC(=O)C3=O` [DAMIRONE B], for which the midpoint of inhibition in assay [1], the IC50, lay at 3100 nM.
On to `O=C1C2=C(C3=NCCc4c[nH]c1c43)C1(C=C(Br)C(O)C(Br)=C1)CCN2` (stereo not given) [DIHYDRODISCORHABDIN C], for which half-maximal inhibition in assay [1] (IC50) was put at 323 nM.
Same read-out and setting: the value for `O=C1C2=C3C4=[N+](CCc5c[nH]c1c54)[C@H]1C[C@@]34C[C@@H](N2)SC4=CC1=O` [DISCORHABDIN D] was 595 nM.
Take `O=C1C=CC23CC(NC4=C2C2=NCCc5c[nH]c(c52)C4=O)SC3=C1` (stereo not given) [DISCORHABDIN G]: the midpoint of inhibition in assay [1], the IC50, lay at 327 nM.
The molecule `O=C(O)CNC1C2C(=O)C=C3SC4CC31C1=C(N4)C(=O)c3[nH]cc4c3C1=[N+]2CC4` (stereo not given) [DISCORHABDIN N] yielded an IC50 in assay [1] of 2250 nM.
Still for that read-out and setting: the same measure for `O=C1C2=C3C4=[N+](CCc5c[nH]c1c54)C1CC3(C=C(Br)C1O)CCN2` (stereo not given) [DISCORHABDIN V]: 1270 nM.
As to `O=C1C[C@H]2S[C@H]3C[C@]2(C=C1Br)C1=C(N3)C(=O)c2[nH]cc3c2C1=NCC3` [DISCORHABDINE A], half-maximal inhibition in assay [1] (IC50) was put at 7 nM.
On the same count and under the same terms, the value for `C[N+]1=C2C=C(N)C(=O)c3[nH]cc(c32)CC1` [MAKALUVAMINE C] was 1090 nM; that for `CN1CCc2c[nH]c(C(=O)O)c2C1=O` [MAKALUVIC ACID A] was 28400 nM.
In turn, `O=C1c2[nH]cc3c2C(=NCC3)c2c(-c3ccc(O)cc3)c[nH]c21` [TSITSIKAMMAMINE A] yielded an IC50 in assay [1] of 1410 nM. In assay [2], this molecule gave a Ks of 15 µM. Also, in assay [3], the Activity came out at 59%.
Regarding `Cn1cc2c3c1C(=O)c1[nH]cc(-c4ccc(O)cc4)c1C3=NCC2` [TSITSIKAMMAMINE B], the IC50 in assay [1] is 2380 nM. The Ks in assay [2] came out at 45 µM. Moreover, the Activity in assay [3] came to 27%.
